Data: ChEMBL document CHEMBL1687824, “Overexpression of patA and patB, which encode ABC transporters, is associated with fluoroquinolone resistance in clinical isolates of Streptococcus pneumoniae” (2011)
Values after ≈ are worked out from the molar mass of the structure shown.

Tests used:
Streptococcus pneumoniae [1] = test: Antibacterial activity against Streptococcus pneumoniae M46B overexpressing patA, patB and inactivated patB with single mutation by standardized agar doubling dilution method; type: functional
Method in brief: (§1)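 MICs were determined by agar doubling dilution following BSAC guidelines, with no efflux inhibitor. Strains were grown in brain heart infusion broth for 24 h at 37°C in 5% CO2. Species identity was confirmed by Gram stain, optochin sensitivity and capsule test. Control strain R6 was tested alongside.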

Streptococcus pneumoniae [2] = test: Antibacterial activity against fluoroquinolone, dye-resistant Streptococcus pneumoniae M50 overexpressing patA, patB by standardized agar doubling dilution method; type: functional
Method in brief: (§2)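 MIC by agar doubling dilution following BSAC guidelines. Strains grown in brain heart infusion broth 24 h at 37°C in 5% CO2. Where an efflux pump inhibitor applies, MIC redetermined with reserpine at 20 μg/ml or sodium orthovanadate at 50 μM. Synergy taken as a fall in MIC of ≥2 dilutions with inhibitor present. Dye resistance defined relative to R6 (both dyes ≥2 dilutions higher).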

Streptococcus pneumoniae [3] = test: Antibacterial activity against Streptococcus pneumoniae M303 overexpressing patA, patB and inactivated patA with single mutation by standardized agar doubling dilution method; type: functional
Method in brief: (§3)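 MICs determined by BSAC standardized agar doubling dilution. Strains were grown in brain heart infusion broth for 24 h at 37°C in 5% CO2. Inhibitor arms had reserpine at 20 μg/ml or sodium orthovanadate at 50 μM in the agar. Mutants were made by transforming magellan2 insertion amplimers into clinical isolates and selecting on spectinomycin 100 mg/liter, with a no-DNA spontaneous-mutation control.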

Streptococcus pneumoniae [4] = test: Antibacterial activity against fluoroquinolone-resistant Streptococcus pneumoniae by standardized agar doubling dilution method; type: functional; method in brief: as §2
Streptococcus pneumoniae [5] = test: Antibacterial activity against fluoroquinolone-resistant Streptococcus pneumoniae M98 FQ-R overexpressing patA, patB by standardized agar doubling dilution method; type: functional
Method in brief: (§4)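 Clinical S. pneumoniae isolates grown in BHI broth 24 h at 37°C in 5% CO2. MICs by agar doubling dilution per BSAC guidelines, alone or with efflux inhibitor reserpine (20 μg/ml) or sodium orthovanadate (50 μM). Synergy defined as ≥2-dilution MIC reduction in presence of inhibitor.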

Streptococcus pneumoniae [6] = test: Antibacterial activity against fluoroquinolone, dye-susceptible Streptococcus pneumoniae by standardized agar doubling dilution method in presence of 20 ug/ml reserpine efflux pump inhibitor; type: functional; method in brief: as §2
Streptococcus pneumoniae [7] = test: Antibacterial activity against Streptococcus pneumoniae M311B overexpressing patA, patB and inactivated patB with single mutation by standardized agar doubling dilution method in presence of 20 ug/ml reserpine efflux pump inhibitor; type: functional; method in brief: as §3
Streptococcus pneumoniae [8] = test: Antibacterial activity against Streptococcus pneumoniae M317 overexpressing patA, patB and inactivated patB with single mutation by standardized agar doubling dilution method in presence of 20 ug/ml reserpine efflux pump inhibitor; type: functional
Method in brief: (§5)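 MICs were determined by BSAC agar doubling dilution in the presence of reserpine at 20 μg/ml. Strains were grown in BHI broth for 24 h at 37°C in 5% CO2, with R6 as control. Synergy was defined as an MIC drop of ≥2 dilutions with the inhibitor.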

Streptococcus pneumoniae [9] = test: Antibacterial activity against Streptococcus pneumoniae M45A overexpressing patA, patB and inactivated patA with single mutation by standardized agar doubling dilution method in presence of 50 uM sodium orthovanadate efflux pump inhibitor; type: functional
Method in brief: (§6)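 MICs were determined by BSAC agar doubling dilution in the presence of sodium orthovanadate at 50 μM. Cultures were grown in BHI broth for 24 h at 37°C in 5% CO2, with R6 as control. Synergy was defined as an MIC reduction of ≥2 dilutions with the inhibitor present.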

Streptococcus pneumoniae [10] = test: Antibacterial activity against dye-resistant Streptococcus pneumoniae by standardized agar doubling dilution method; type: functional; method in brief: as §2
Streptococcus pneumoniae [11] = test: Antibacterial activity against Streptococcus pneumoniae M318 overexpressing patA, patB and inactivated patA with single mutation by standardized agar doubling dilution method in presence of 20 ug/ml reserpine efflux pump inhibitor; type: functional; method in brief: as §5
Streptococcus pneumoniae [12] = test: Antibacterial activity against Streptococcus pneumoniae M301 overexpressing patA, patB and inactivated patA with single mutation by standardized agar doubling dilution method in presence of 50 uM sodium orthovanadate efflux pump inhibitor; type: functional; method in brief: as §3
Streptococcus pneumoniae [13] = test: Antibacterial activity against Streptococcus pneumoniae M50B overexpressing patA, patB and inactivated patB with single mutation by standardized agar doubling dilution method; type: functional; method in brief: as §1
Streptococcus pneumoniae [14] = test: Antibacterial activity against Streptococcus pneumoniae M308 overexpressing patA, patB and inactivated patB with single mutation by standardized agar doubling dilution method in presence of 50 uM sodium orthovanadate efflux pump inhibitor; type: functional; method in brief: as §3
Streptococcus pneumoniae [15] = test: Antibacterial activity against dye-resistant Streptococcus pneumoniae by standardized agar doubling dilution method in presence of 20 ug/ml reserpine efflux pump inhibitor; type: functional; method in brief: as §2
Streptococcus pneumoniae [16] = test: Antibacterial activity against Streptococcus pneumoniae M298 overexpressing patA, patB and inactivated patA with single mutation by standardized agar doubling dilution method
Streptococcus pneumoniae [17] = test: Antibacterial activity against fluoroquinolone, dye-resistant Streptococcus pneumoniae M45 overexpressing patA, patB by standardized agar doubling dilution method in presence of 20 ug/ml reserpine efflux pump inhibitor; type: functional; method in brief: as §2
Streptococcus pneumoniae [18] = test: Antibacterial activity against Streptococcus pneumoniae M298 overexpressing patA, patB and inactivated patA with single mutation by standardized agar doubling dilution method; type: functional; method in brief: as §3
Streptococcus pneumoniae [19] = test: Antibacterial activity against fluoroquinolone-resistant Streptococcus pneumoniae M97 FQ-R overexpressing patA, patB by standardized agar doubling dilution method in presence of 20 ug/ml reserpine efflux pump inhibitor; type: functional
Method in brief: (§7)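 MIC by agar doubling dilution per BSAC guidelines; strains pregrown in brain heart infusion broth 24 h, 37°C, 5% CO2. MICs measured alone and with efflux pump inhibitors reserpine (20 μg/ml) or sodium orthovanadate (50 μM); synergy defined as ≥2-dilution MIC reduction in presence of inhibitor.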

Streptococcus pneumoniae [20] = test: Antibacterial activity against Streptococcus pneumoniae M87A overexpressing patA, patB and inactivated patA with single mutation by standardized agar doubling dilution method in presence of 50 uM sodium orthovanadate efflux pump inhibitor; type: functional; method in brief: as §6
Streptococcus pneumoniae [21] = test: Antibacterial activity against fluoroquinolone, dye-resistant Streptococcus pneumoniae M45 overexpressing patA, patB by standardized agar doubling dilution method in presence of 50 uM sodium orthovanadate efflux pump inhibitor; type: functional; method in brief: as §2
Streptococcus pneumoniae [22] = test: Antibacterial activity against fluoroquinolone-resistant Streptococcus pneumoniae M100 FQ-R overexpressing patA, patB by standardized agar doubling dilution method in presence of 20 ug/ml reserpine efflux pump inhibitor; type: functional; method in brief: as §7
Streptococcus pneumoniae [23] = test: Antibacterial activity against Streptococcus pneumoniae M50A overexpressing patA, patB and inactivated patA with single mutation by standardized agar doubling dilution method; type: functional; method in brief: as §1
Streptococcus pneumoniae [24] = test: Antibacterial activity against fluoroquinolone-resistant Streptococcus pneumoniae M100 FQ-R overexpressing patA, patB by standardized agar doubling dilution method in presence of 50 uM sodium orthovanadate efflux pump inhibitor; type: functional; method in brief: as §7
Streptococcus pneumoniae [25] = test: Antibacterial activity against fluoroquinolone, dye-resistant Streptococcus pneumoniae by standardized agar doubling dilution method in presence of 50 uM sodium orthovanadate efflux pump inhibitor; type: functional; method in brief: as §2
Streptococcus pneumoniae [26] = test: Antibacterial activity against fluoroquinolone, dye-resistant Streptococcus pneumoniae by standardized agar doubling dilution method in presence of 20 ug/ml reserpine efflux pump inhibitor; type: functional; method in brief: as §2
Streptococcus pneumoniae [27] = test: Antibacterial activity against fluoroquinolone-resistant Streptococcus pneumoniae M83 FQ-R overexpressing patA, patB by standardized agar doubling dilution method; type: functional; method in brief: as §4
Streptococcus pneumoniae [28] = test: Antibacterial activity against fluoroquinolone, dye-resistant Streptococcus pneumoniae M86 overexpressing patA, patB by standardized agar doubling dilution method; type: functional; method in brief: as §2

Row | Structure (SMILES) | MIC (Streptococcus pneumoniae [1]) [µg/mL] | MIC (Streptococcus pneumoniae [2]) [µg/mL] | MIC (Streptococcus pneumoniae [3]) [µg/mL] | MIC90 (Streptococcus pneumoniae [4]) [µg/mL] | MIC (Streptococcus pneumoniae [5]) [µg/mL] | MIC90 (Streptococcus pneumoniae [6]) [µg/mL] | MIC (Streptococcus pneumoniae [7]) [µg/mL] | MIC (Streptococcus pneumoniae [8]) [µg/mL] | MIC (Streptococcus pneumoniae [9]) [µg/mL] | MIC (Streptococcus pneumoniae [10]) [µg/mL] | MIC90 (Streptococcus pneumoniae [10]) [µg/mL] | MIC (Streptococcus pneumoniae [11]) [µg/mL] | MIC (Streptococcus pneumoniae [12]) [µg/mL] | MIC (Streptococcus pneumoniae [13]) [µg/mL] | MIC (Streptococcus pneumoniae [14]) [µg/mL] | MIC90 (Streptococcus pneumoniae [15]) [µg/mL] | MIC (Streptococcus pneumoniae [16]) [µg/mL] | MIC (Streptococcus pneumoniae [17]) [µg/mL] | MIC (Streptococcus pneumoniae [18]) [µg/mL] | MIC (Streptococcus pneumoniae [19]) [µg/mL] | other results
1 | O=C(O)c1cn(C2CC2)c2cc(N3CCNCC3)c(F)cc2c1=O [CIPROFLOXACIN] | 0.12 (≈ 0.362 µM) | 64 (≈ 193 µM) | 2 (≈ 6.04 µM) | 8 (≈ 24.1 µM) | 32 (≈ 96.6 µM) | 0.5 | 4 | 8 | 1 | 0.25 (≈ 0.754 µM) | 0.25 (≈ 0.754 µM) | 16 | 8 | 4 (≈ 12.1 µM) | 0.12 | 0.5 | 8 (≈ 24.1 µM) | 1 | 8 (≈ 24.1 µM) | 4 | MIC (Streptococcus pneumoniae [20]): 8 µg/mL; MIC (Streptococcus pneumoniae [21]): 1 µg/mL; MIC (Streptococcus pneumoniae [22]): 2 µg/mL; MIC (Streptococcus pneumoniae [23]): 4 µg/mL (≈ 12.1 µM); MIC (Streptococcus pneumoniae [24]): 1 µg/mL; MIC90 (Streptococcus pneumoniae [25]): 8 µg/mL; MIC90 (Streptococcus pneumoniae [26]): 4 µg/mL; MIC (Streptococcus pneumoniae [27]): 64 µg/mL (≈ 193 µM); MIC (Streptococcus pneumoniae [28]): 2 µg/mL (≈ 6.04 µM)
2 | CC[n+]1c(-c2ccccc2)c2cc(N)ccc2c2ccc(N)cc21.[Br-] [HOMIDIUM BROMIDE] | 0.5 | 4 | 1 | 2 | 4 | 0.25 | 0.5 | 0.5 | 0.5 | 16 | 16 | 0.5 | 0.25 | 0.5 | 0.5 | 0.5 | 0.5 | 0.5 | 0.5 | 0.5 | MIC (Streptococcus pneumoniae [15]): 0.5 µg/mL; MIC (Streptococcus pneumoniae [20]): 0.5 µg/mL; MIC (Streptococcus pneumoniae [21]): 1 µg/mL; MIC (Streptococcus pneumoniae [22]): 0.25 µg/mL; MIC (Streptococcus pneumoniae [23]): 0.5 µg/mL; MIC (Streptococcus pneumoniae [24]): 1 µg/mL; MIC90 (Streptococcus pneumoniae [25]): 1 µg/mL; MIC90 (Streptococcus pneumoniae [26]): 0.5 µg/mL; MIC (Streptococcus pneumoniae [27]): 8 µg/mL; MIC (Streptococcus pneumoniae [28]): 4 µg/mL
